ADAM10 inh – ADAM10 inhibition, QFRET primary screen; 370,000 tested, 0.62% active; AID 720582; O14672; recombinant ADAM10, EDANS/DABCYL FRET peptide cleavage, 3 h; inhibition, % at 7 µM;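 active = inhibition above a per-campaign cutoff equal to the mean of compounds falling between control-based bounds plus 3 SD, cut at about 20% in these data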;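 note: 0% = DMSO wells while the 100% control is not disclosed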
PLCb3 inh – blocks human PLC-beta3 enzyme activity; AID 720704; Q01970; Purified PLC-beta3, fluorogenic substrate, fluorescence; inhibition, % at 12.2 µM; 370,000 tested, 0.18% active; in the data active = inhibition above about 11%;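 note: 0% = median of compound wells on plate and 100% = full blocker control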
Tn6 DDE FP – inhibitors of Tn6 peptide binding to human fibrin DD(E). 370,000 tested, 0.21% active. Fibrin DD(E) TRITC-Tn6 fluorescence polarization displacement. inhibition, % at 8.3 µM. AID 720509;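 active = inhibition above a per-campaign cutoff: mean of compounds within control limits plus 3 SD, cut at about 15% in these data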;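 note: 0% = median of all compound wells on the plate and 100% = blocking peptide control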
Target sequence (P02675 whole entry, looked up): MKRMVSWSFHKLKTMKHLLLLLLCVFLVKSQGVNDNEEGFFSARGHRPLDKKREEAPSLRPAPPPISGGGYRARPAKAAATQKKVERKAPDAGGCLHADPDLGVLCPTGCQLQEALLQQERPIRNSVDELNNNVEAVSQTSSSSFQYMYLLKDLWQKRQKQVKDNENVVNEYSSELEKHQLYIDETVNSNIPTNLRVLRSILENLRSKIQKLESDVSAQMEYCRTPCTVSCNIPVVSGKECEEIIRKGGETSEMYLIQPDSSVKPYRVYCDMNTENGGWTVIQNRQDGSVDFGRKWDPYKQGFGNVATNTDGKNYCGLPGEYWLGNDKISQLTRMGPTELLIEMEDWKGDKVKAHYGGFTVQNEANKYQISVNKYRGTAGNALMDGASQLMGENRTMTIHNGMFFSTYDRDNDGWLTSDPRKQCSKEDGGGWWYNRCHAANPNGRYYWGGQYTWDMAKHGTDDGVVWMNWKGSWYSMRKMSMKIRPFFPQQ
Tn7 DDE FP – inhibitors of Tn7 peptide binding to human fibrin DD(E). FP displacement of FITC-Tn7 peptide from fibrin DD(E); 0% = median of compound wells per plate. inhibition, % at 8.3 µM. 370,000 tested, 0.13% active. AID 720508;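 active = inhibition above the mean of compounds falling within the control limits plus 3 SD of them, cut at about 14% in these data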;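 note: 0% = plate median of compound wells and 100% = 10 µM Aha-Tn7 peptide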
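Assay system: human fibrin DD(E) protein / Input: 2 µM fibrin DD(E) / Benchmarks: high control of 10 µM Aha-Tn7 peptide / Measured by: fluorescence polarization of the labelled Tn7 tracer / Medium: Tris buffer with calcium and detergent, pH 7.8 / Timing: 10 min compound pre-incubation, 3 h probe incubation at room temperature / Repeats: one replicate per compound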
ADAM17 inh – ADAM17 inhibition, QFRET primary screen; 370,000 tested, 0.83% active; P78536; recombinant ADAM17, EDANS/DABCYL FRET peptide cleavage; AID 720648; inhibition, % at 6.95 µM;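 active = inhibition above the mean of compounds lying between control limits plus 3 SD, set per campaign, cut at about 8.5% in these data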;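 note: 0% = DMSO-only wells as the low control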
PLC-gamma1 inh – blocks human PLC-gamma1 enzyme activity; inhibition, % at 12.2 µM; P19174; purified PLC-gamma1, fluorogenic substrate, fluorescence; 370,000 tested, 0.84% active
PLCg1 ctr – inhibits human PLC-gamma1 in PLC-beta3 counter-screen | shares compounds with PLC-gamma1 inh | purified PLC-gamma1, fluorogenic substrate, fluorescence | inhibition, % at 12.3 µM | 3,300 tested, 3.1% active | AID 743258
PLCb3 confirm – confirmation of human PLC-beta3 inhibitors. shares compounds with PLC-gamma1 inh. purified PLC-beta3, fluorogenic substrate fluorescence. inhibition, % at 12.3 µM. 3,300 tested, 1% active; in the data active = inhibition above about 11%
Starred values were filed as active, the others as inactive; i = inactive; x = no result shown; ! = a repeat was not active. This is a sample that favours compounds with a hit; in the whole collection about 2.3% have one here. Cut-off read from the data, not from the text of the source, unless noted: active = inhibition above about 9.5%; inactive = the rest.

SMILES | ADAM10 inh | PLCb3 inh | Tn6 DDE FP | Tn7 DDE FP | ADAM17 inh | PLC-gamma1 inh | PLCg1 ctr | PLCb3 confirm
COc1cccc(C(c2c(C)[nH]n(-c3ccccc3)c2=O)c2c(C)[nH]n(-c3ccccc3)c2=O)c1O | 6 | -1 | -4 | 9 | -3 | 25* | -7 | -7
CN[C@H]1C[C@H]2c3[nH]c4cccc(-c5cccc(F)c5)c4c3CCN2C(=O)[C@H]1[C@H](C)O | -358 | -260 | 6 | -2 | -140 | -201 | x | x
CC(=O)c1cnc2sccn2c1=O | -23 | 11 | 7 | 1 | -11 | 14* | -5 | -2
CCN(C(=O)CSc1nnc(-c2cccnc2)n1Cc1ccco1)c1ccccc1 | -8 | -3 | 4 | 3 | -2 | 3 | x | x
COc1cccc(OC)c1NC(=O)OCCN1CCCC12CCC(c1ccccc1)CC2 (centres undefined) | 5 | 0 | 2 | -4 | 0 | 3 | x | x
O=C(COC(=O)CCc1nc2ccccc2s1)Nc1cccc(S(=O)(=O)N2CCOCC2)c1 | 4 | 4 | -1 | -8 | 3 | 11* | -2 | -2
COc1ccc(/C=N/Nc2nnc(Cc3ccc(OC)c(OC)c3)c(=O)[nH]2)cc1OC | 18 | 11* | -11 | -8 | 4 | 4 | 3 | 4
Fc1cccc(CNC(=S)OC2CCC23CCC(c2ccccc2)CC3)c1 (centres undefined) | -8 | 0 | 6 | 2 | -4 | -2 | x | x
CCCN(CC1CC1)C(=O)COC(=O)c1ccc(CNS(=O)(=O)c2ccc(F)c(Cl)c2)cc1 | -8 | -1 | 5 | 9 | -3 | -1 | x | x
CC(=O)c1cc(-c2ccc(Cl)c(C(F)(F)F)c2)c(=O)n2c1CCC2 | -48 | -20 | -7 | 0 | -13 | -18 | x | x
CC(C)(C)NC(=O)c1cccc2c1OC(C)(C)C2 | -7 | -6 | -14 | -4 | 0 | 16* | -2 | -1
COc1ccc(-c2csc(N(CC3CCCO3)C(=O)c3ccc(C)cc3)n2)cc1 (centres undefined) | 5 | 5 | 3 | -1 | 4 | 14* | -4 | -7
COc1ccc(/C=N/Nc2ccc(C(F)(F)F)cc2[N+](=O)[O-])cc1O | 0 | 7 | 4 | -4 | 3 | 11* | 3 | 3
Cc1cccc(NC(=O)Cn2nnc(-c3ccccc3F)n2)c1C | 7 | 4 | 0 | 4 | -2 | 6 | x | x
CCOC(=O)[C@]12CCCC=C1N(CCCOC)C(=O)[C@@H]2CC(=O)NCc1cccc(C(F)(F)F)c1 | -10 | 0 | -7 | -6 | 1 | 0 | x | x
CCOc1ccc(N(CC(=O)NCCc2ccccc2)C(=O)c2csnn2)cc1 | -10 | -6 | 4 | 3 | -1 | 11* | 3 | 0
COC(=O)[C@]12C[C@H](CC(=O)N3CCCCC3)C(=O)N(Cc3ccccc3)C1=C[C@H](COCc1ccccc1)O[C@@H]2C | 3 | 1 | 0 | 2 | -2 | -1 | x | x
CC(=O)Nc1ccc(S(=O)(=O)c2ccc(C)cc2)cc1 | -3 | -5 | 2 | -2 | 3 | 10* | -7 | -4
COc1ccc(C(CC(=O)N2CCCC2)C(C)C)cc1 (centres undefined) | -2 | 4 | -1 | 2 | -3 | 2 | x | x
O=C(Nc1ccc(F)cc1)Nc1ccccc1NS(=O)(=O)c1cccs1 | 1 | 2 | 1 | 0 | 2 | 3 | x | x
O=C(c1ccc(Cl)cc1)N1CCN(c2ccc(F)cc2)CC1 | 14 | 5 | 3 | -7 | 5 | 11* | -4 | 0
COc1ccc(/C=N/Nc2nnc(Cc3ccc(OC)c(OC)c3)c(=O)[nH]2)cc1 | 5 | 9 | 7 | -8 | 5 | 14* | -1 | -4
COc1cc(-c2ccc(NC(=O)CN3CCC(C)CC3)c(OC)c2)ccc1NC(=O)CN1CCC(C)CC1 | 12 | 6 | -7 | 4 | 1 | 10* | -5 | -7
Oc1ccc(C[C@@H]2CNC(=S)N2CCc2cc(C(F)(F)F)cc(C(F)(F)F)c2)cc1 | 10 | 0 | 3 | -3 | 1 | -3 | x | x
Cc1cccc(N2CCN(S(=O)(=O)c3cc4c(cc3Cl)NC(=O)CO4)CC2)c1C | 16 | 1 | -8 | -1 | 3 | 10* | 2 | -3
SMILES | ADAM10 inh | PLCb3 inh | Tn6 DDE FP | Tn7 DDE FP | ADAM17 inh | PLC-gamma1 inh | PLCg1 ctr | PLCb3 confirm
CC(CCc1ccccc1)NC(=O)c1cccc([N+](=O)[O-])c1 (centres undefined) | 3 | 3 | 0 | 5 | 1 | 0 | x | x
COc1ccc(CCNCC(O)COc2cccc(C)c2)cc1OC (centres undefined) | -1 | 2 | 4 | 0 | 1 | -2 | x | x
COCCCNC(=O)C[C@H]1C[C@@]2(C(=O)OC)C(=C[C@H](C(C)C)O[C@@H]2C2CC2)N(Cc2ccc(Cl)cc2Cl)C1=O | 8 | 5 | 5 | -4 | 5 | 10* | 2 | -8
CSCC[C@H](NC(=O)COc1ccc(Cl)cc1)C(=O)N1CCC2(CC1)NCCc1[nH]cnc12 | 4 | -3 | 8 | -7 | -1 | 11* | -7 | -6
O=C(c1ccccc1)N1CCOC12CCN(c1ncc(C(F)(F)F)cc1Cl)CC2 | -8 | -3 | -1 | -1 | -1 | 1 | x | x
COc1ccc(-c2ncn(CCc3ccccc3OC)c2C(C)C)cc1 | -8 | -1 | 1 | 1 | -4 | 2 | x | x
CCc1nnc(N/N=C/c2c(F)cccc2Cl)n1N | 5 | 3 | -2 | -6 | 3 | 14* | -9 | -4
O=C(OCc1cn(Cc2cc(F)ccc2F)nn1)N1CCOCC1 | -4 | 1 | 7 | -1 | -4 | 0 | x | x
O=C(Nc1ccc(Br)cc1)C1CCCN1S(=O)(=O)c1cccs1 (centres undefined) | 1 | 2 | 7 | 0 | 3 | 9.8* | -6 | -4
COc1ccc(Cn2cc(CN3[C@H](CC(C)C)COc4cc(Br)ccc4S3(=O)=O)nn2)cc1 | 6 | 0 | -3 | -8 | 4 | 7 | x | x
CC1=C(C(=O)OCc2ccc([N+](=O)[O-])cc2)N2C(=O)C(NC(=O)Cc3ccccc3)C2SC1 (centres undefined) | 8 | 2 | 0 | 5 | -3 | 24* | 24* | 1
O=C(NCC1CC1)c1cc2c(c(-c3cccc(-c4ccccc4F)c3)n1)[C@H](CCO)N(C(=O)CC1CC1)C2 | 0 | 2 | -2 | 0 | 5 | 1 | x | x
CN1C2CC(OC(=O)C(CO)c3ccccc3)CC1C1OC12 (centres undefined) | -3 | -2 | -7 | 8 | 2 | 10*! | -2 | -1
O=C(O)CS(=O)CC(=O)Nc1cccc(C(F)(F)F)c1 (centres undefined) | 2 | 2 | -1 | -4 | 1 | 20* | 25* | -2
CCCCNC(=O)N1CCN(C(=O)c2ccco2)CC1 | 1 | 4 | 8 | 5 | -1 | 4 | x | x
COc1ccc(CN2C3=NC(c4ccccc4)CC(=O)N3/C(=C\c3ccccc3)C2c2ccccc2)c(OC)c1 (centres undefined) | 6 | -3 | -5 | 2 | 2 | -2 | x | x
CC(C)(C)OC(=O)C[C@@H]1C/C=C\C[C@@H](CC(=O)N[C@H](CO)Cc2ccccc2)C(=O)N2CCC[C@@H]2COC1=O | 6 | 5 | -2 | -5 | 6 | 4 | x | x

Source: PubChem (The Scripps Research Institute Molecular Screening Center)
